Drawing on ChEMBL document CHEMBL1148322, “Synthesis and quantitative structure-activity relationship of hydrazones of N-amino-N'-hydroxyguanidine as electron acceptors for xanthine oxidase” (J Med Chem, 2004), this text covers Acceptor activity for 51 molecules.

SMILES strings stand for the structures.

The target of this series is Xanthine dehydrogenase/oxidase (Bos taurus, UniProt P80457). Kind of series: Electron acceptor activity on bovine milk xanthine oxidase using xanthine as reducing substrate. The conditions noted are these: cattle. In short, it runs like this: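 Run anaerobically at 25 °C in a sealed cuvette with 25 mM Tris-HCl, 1 mM EDTA, pH 7.5. All solutions were argon-gassed for at least 10 min, and the reaction was started by injecting milk xanthine oxidase. Readings from anaerobic controls lacking the acceptor were subtracted. Uric acid formation was read as the increase in absorbance at 295 nm (ε 12.4 mmol⁻¹ cm⁻¹), expressed per min per unit enzyme, as the mean of three determinations.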
Xanthine dehydrogenase/oxidase, sequence (P80457 whole entry): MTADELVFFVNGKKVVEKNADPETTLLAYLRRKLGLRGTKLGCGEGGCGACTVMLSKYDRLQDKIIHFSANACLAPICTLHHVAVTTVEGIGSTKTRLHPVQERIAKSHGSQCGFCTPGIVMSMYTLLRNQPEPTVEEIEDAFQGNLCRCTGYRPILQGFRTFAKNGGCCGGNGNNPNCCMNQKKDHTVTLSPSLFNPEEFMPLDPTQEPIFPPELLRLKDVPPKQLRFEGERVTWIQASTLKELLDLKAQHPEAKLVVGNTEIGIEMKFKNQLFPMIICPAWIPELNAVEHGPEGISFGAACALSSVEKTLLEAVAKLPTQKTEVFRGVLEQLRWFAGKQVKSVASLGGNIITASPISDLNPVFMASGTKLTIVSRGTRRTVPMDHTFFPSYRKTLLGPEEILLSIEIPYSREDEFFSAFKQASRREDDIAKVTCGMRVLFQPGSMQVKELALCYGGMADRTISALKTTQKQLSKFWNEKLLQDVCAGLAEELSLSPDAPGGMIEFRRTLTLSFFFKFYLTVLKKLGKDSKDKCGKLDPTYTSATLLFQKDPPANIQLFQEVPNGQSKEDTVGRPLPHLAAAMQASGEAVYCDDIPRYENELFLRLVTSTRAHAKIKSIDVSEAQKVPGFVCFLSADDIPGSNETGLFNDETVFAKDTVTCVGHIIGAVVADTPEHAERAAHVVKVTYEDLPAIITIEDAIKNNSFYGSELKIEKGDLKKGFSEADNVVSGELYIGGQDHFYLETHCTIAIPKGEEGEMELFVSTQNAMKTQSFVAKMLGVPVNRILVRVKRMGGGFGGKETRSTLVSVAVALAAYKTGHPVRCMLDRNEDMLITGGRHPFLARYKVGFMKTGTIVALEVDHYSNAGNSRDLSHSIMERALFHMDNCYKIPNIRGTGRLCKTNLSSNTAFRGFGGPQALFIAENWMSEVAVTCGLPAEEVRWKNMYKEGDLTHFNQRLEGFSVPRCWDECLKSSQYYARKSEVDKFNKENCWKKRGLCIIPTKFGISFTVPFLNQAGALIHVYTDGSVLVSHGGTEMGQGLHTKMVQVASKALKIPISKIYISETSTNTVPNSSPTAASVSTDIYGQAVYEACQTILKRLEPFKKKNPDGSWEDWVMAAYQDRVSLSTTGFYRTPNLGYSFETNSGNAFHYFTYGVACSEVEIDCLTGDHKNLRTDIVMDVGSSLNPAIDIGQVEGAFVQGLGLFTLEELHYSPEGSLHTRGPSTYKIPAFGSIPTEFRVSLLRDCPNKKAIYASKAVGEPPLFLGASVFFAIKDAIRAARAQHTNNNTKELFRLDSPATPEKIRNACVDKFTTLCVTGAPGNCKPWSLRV
`N=C(NO)N/N=C/c1ccccc1F`: the Acceptor activity was determined as 49.6.
On to `COc1cccc(OC)c1/C=N/NC(=N)NO`, for which the Acceptor activity is on record as 13.2.
In turn, `CCN(CC)c1ccc(/C=N/NC(=N)NO)cc1` displayed an Acceptor activity of 62.1.
For `N=C(NO)N/N=C/c1ccc(Br)cc1` the value was 82.1; for `N=C(NO)N/N=C/c1ccc(Cl)cc1`, 57.9; for `N=C(NO)N/N=C/c1cccc(Cl)c1`, 45.4.
`CN(C)c1ccc(/C=N/NC(=N)NO)cc1` showed an Acceptor activity of 41.
For `N=C(NO)N/N=C/c1cccc2c1OCO2` the value was 44.7; for `COc1ccc(/C=N/NC(=N)NO)c(Cl)c1OC`, 155.6.
Regarding `COc1ccc(OC)c(/C=N/N=C(\N)NO)c1`, the Acceptor activity was 42.3.
Turning to `N=C(NO)N/N=C/c1ccccc1Br`, the Acceptor activity is listed as 72.9.
Next, `COc1cc(OC)c(/C=N/NC(=N)NO)cc1Br`: 16.3; `COc1cc(/C=N/NC(=N)NO)cc(OC)c1`: 30.7.
In the case of `COc1cc(/C=N/NC(=N)NO)c(Br)c(OC)c1OC`, the Acceptor activity worked out at 119.5.
For `N=C(NO)N/N=C/c1ccc(O)cc1` the value was 64.2.
For `COc1cc(OC)c(/C=N/N=C(\N)NO)c(OC)c1` the value was 10.8; for `COc1ccc(/C=N/N=C(\N)NO)c(OC)c1OC`, 81.5.
Next, `COc1cc(Br)cc(/C=N/NC(=N)NO)c1O`: 72.4.
Consider `N/C(=N\O)N/N=C/c1ccc(O)c(O)c1O`, for which the Acceptor activity was 40.5.
For `COc1ccc(/C=N/NC(=N)NO)cc1` the value was 50.9; for `COc1cc(/C=N/N=C(\N)NO)cc(OC)c1OC`, 54.6.
For `COc1ccc(/C=N/NC(=N)NO)cc1O` the value was 68.9.
As for `N/C(=N\O)N/N=C/c1ccccc1O`, the Acceptor activity was 33.8.
Next, `COc1cccc(/C=N/NC(=N)NO)c1O`: 45.5.
In turn, `COc1cc(O)c(/C=N/N=C(\N)NO)c(OC)c1` returned an Acceptor activity of 101.7.
Consider `N=C(NO)N/N=C/c1cccc(O)c1O`, for which the Acceptor activity is listed as 43.7.
The molecule `COc1cc(OC)c(OC)cc1/C=N/N=C(\N)NO` had an Acceptor activity of 29.7.
As for `N=C(NO)N/N=C/c1ccc(O)cc1O`, the Acceptor activity came to 72.9.
Next, `COc1ccc(/C=N/NC(=N)NO)cc1Br`: 35.6.
Next, `N/C(=N\O)N/N=C/c1cccc(F)c1`: 56.2.
For `N=C(NO)N/N=C/c1ccc(F)cc1` the value was 43.2; for `N=C(NO)N/N=C/c1ccccc1Cl`, 90.2.
`COc1ccccc1/C=N/N=C(\N)NO` came in with an Acceptor activity of 59.7.
Consider `COc1cccc(/C=N/NC(=N)NO)c1`, for which the Acceptor activity is 55.
In the case of `COc1cc([N+](=O)[O-])cc(/C=N/NC(=N)NO)c1OC`, the Acceptor activity stood at 0.8.
`COc1ccc(OC)c([N+](=O)[O-])c1/C=N/NC(=N)NO` had an Acceptor activity of 47.3.
`N=C(NO)N/N=C/c1c(Cl)cccc1[N+](=O)[O-]` came in with an Acceptor activity of 44.
For `N=C(NO)N/N=C/c1ccccc1[N+](=O)[O-]` the value was 56.4; for `N/C(=N\O)N/N=C/c1cccc([N+](=O)[O-])c1`, 24.4; for `N=C(NO)N/N=C/c1cc([N+](=O)[O-])ccc1O`, 25.8.
Regarding `N=C(NO)N/N=C/c1ccc([N+](=O)[O-])cc1[N+](=O)[O-]`, the Acceptor activity was found to be 295.7.
The molecule `N=C(NO)N/N=C/c1c([N+](=O)[O-])cccc1[N+](=O)[O-]` came in with an Acceptor activity of 154.5.
Regarding `N=C(NO)N/N=C/c1cc(O)ccc1[N+](=O)[O-]`, the Acceptor activity stood at 31.5.
Molecule `COc1cc([N+](=O)[O-])c(/C=N/NC(=N)NO)c(Cl)c1OC` came in with an Acceptor activity of 48.8.
Next, `N=C(NO)N/N=C/c1c(Cl)ccc(Cl)c1[N+](=O)[O-]`: 68.3.
With `N=C(NO)N/N=C/c1c(Cl)ccc([N+](=O)[O-])c1[N+](=O)[O-]`, the Acceptor activity amounted to 216.3.
Turning to `N=C(NO)N/N=C/c1ccc([N+](=O)[O-])cc1`, the Acceptor activity came out at 94.2.
For `N/C(=N\O)N/N=C/c1ccc(Cl)c([N+](=O)[O-])c1` the value was 42.1; for `N=C(NO)N/N=C/c1ccc(Br)c([N+](=O)[O-])c1`, 35.
For `COc1ccc([N+](=O)[O-])c(/C=N/NC(=N)NO)c1OC` the value was 22.
`COc1cc([N+](=O)[O-])c([N+](=O)[O-])c(/C=N/NC(=N)NO)c1OC`: the Acceptor activity amounted to 52.9.
